Assay results taken from ChEMBL document CHEMBL1157562, “Piperazinyl glutamate pyridines as potent orally bioavailable P2Y12 antagonists for inhibition of platelet aggregation” (J Med Chem, 2010).

Experiments:
[1] = Clearance in Sprague-Dawley rat at 2 mg/kg, iv and 5 mg/kg, po; assay type: ADME, organism-based; settings: in vivo
Summary of the method: (§1)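 Rats received 2 mg/kg iv infusion or 5 mg/kg po, in 50% PEG400/40% PBS/10% ethanol.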

[2] = test system: Platelet; experiment: Relative potency, ratio of IC50 for drug to IC50 for AZD-6140 for platelet aggregation in human platelet rich plasma; assay type: functional
[3] = Volume of distribution at steady state in Sprague-Dawley rat at 2 mg/kg, iv and 5 mg/kg, po; assay type: ADME, organism-based; settings: in vivo, read-out: Vdss; summary of the method: as §1
[4] = Half life in Sprague-Dawley rat at 2 mg/kg, iv and 5 mg/kg, po; assay type: ADME, organism-based; settings: in vivo; summary of the method: as §1
[5] = Antiplatelet aggregation activity against adenosine diphosphate-induced human platelet rich plasma assessed as inhibition of platelet aggregation by turbidimetric method; assay type: functional; settings: Homo sapiens, Platelet, Plasma
Summary of the method: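 Human PRP, prepared by two-step centrifugation and adjusted to 330 000 platelets/μL with PPP. Compound was preincubated 5 min at 37 °C in 0.5% DMSO, then 20 μM ADP was added. OD626 was read kinetically for 15 min at 37 °C with mixing between reads.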

[6] = target: P2Y purinoceptor 12 (Homo sapiens, UniProt Q9H244); experiment: Displacement of [33P]ADP from human recombinant P2Y12 receptor expressed in CHO cells; assay type: cell-based
P2Y purinoceptor 12, sequence (Q9H244 whole entry): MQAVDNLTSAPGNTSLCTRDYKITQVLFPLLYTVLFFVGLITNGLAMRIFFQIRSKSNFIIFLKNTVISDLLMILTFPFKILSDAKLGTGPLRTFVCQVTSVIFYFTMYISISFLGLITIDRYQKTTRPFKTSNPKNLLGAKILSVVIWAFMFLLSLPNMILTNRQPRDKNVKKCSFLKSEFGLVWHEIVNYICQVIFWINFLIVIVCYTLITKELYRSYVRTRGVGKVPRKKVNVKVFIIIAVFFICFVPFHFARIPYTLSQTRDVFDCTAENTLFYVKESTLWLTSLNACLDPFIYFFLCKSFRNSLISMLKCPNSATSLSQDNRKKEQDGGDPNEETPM
Summary of the method: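 Washed membranes from CHO cells expressing synthetic human P2Y12, incubated 1 h at room temperature with 0.2 nM 33P-MeSADP in 50 mM Tris/100 mM NaCl/1 mM EDTA. Compound was tested as a 7-point 3-fold series in triplicate. Nonspecific binding was defined with 300 nM 2-MeSADP, followed by filtration.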

CCCCCOC(=O)N1CCN(C(=O)[C@H](CCC(=O)O)NC(=O)c2cc(N3CCC(CN(C)C)CC3)cc(-c3ccccc3)n2)CC1
clearance [1]: 92 mL/min/kg
Ratio IC50 [2]: 1.3
Vd [3]: 2.1 L/kg
half-life [4]: 18 min

CCCCCOC(=O)N1CCN(C(=O)[C@H](CCC(=O)O)NC(=O)c2cc(OCC3CCN(C(C)C)CC3)cc(-c3ccccc3)n2)CC1
clearance [1]: 63 mL/min/kg
IC50 [5]: 380 nM
Ki [6]: 5.5 nM
Ratio IC50 [2]: 0.5
Vd [3]: 3.4 L/kg
half-life [4]: 36 min

CCCCCOC(=O)N1CCN(C(=O)[C@H](CCC(=O)O)NC(=O)c2cc(CCCN(C)C)cc(-c3ccccc3)n2)CC1
clearance [1]: 38 mL/min/kg
IC50 [5]: 1300 nM
Ki [6]: 1 nM
Ratio IC50 [2]: 1.3
Vd [3]: 3.2 L/kg
half-life [4]: 60 min

CCCCCOC(=O)N1CCN(C(=O)[C@H](CCC(=O)O)NC(=O)c2cc(OCC3CCNCC3)cc(-c3ccccc3)n2)CC1
clearance [1]: 62 mL/min/kg
IC50 [5]: 820 nM
Ki [6]: 4.5 nM
Ratio IC50 [2]: 0.82
Vd [3]: 1.3 L/kg
half-life [4]: 12 min

CCOC(=O)N1CCN(C(=O)[C@H](CCC(=O)O)NC(=O)c2cc(N3CCOCC3)cc(-c3ccccc3)n2)CC1
clearance [1]: 58 mL/min/kg
IC50 [5]: 25000 nM
Ki [6]: 39 nM
Ratio IC50 [2]: 22
Vd [3]: 3.4 L/kg
half-life [4]: 42 min

CCCCCOC(=O)N1CCN(C(=O)[C@H](CCC(=O)O)NC(=O)c2cc(OCC3CCN(C)CC3)cc(-c3ccccc3)n2)CC1
clearance [1]: 130 mL/min/kg
IC50 [5]: 330 nM
Ki [6]: 5.3 nM
Ratio IC50 [2]: 0.62
Vd [3]: 6.9 L/kg
half-life [4]: 36 min

CCCCCOC(=O)N1CCN(C(=O)[C@H](CCC(=O)O)NC(=O)c2cc(CCCNCC(C)C)cc(-c3ccccc3)n2)CC1
clearance [1]: 112 mL/min/kg
IC50 [5]: 1000 nM
Ki [6]: 12 nM
Ratio IC50 [2]: 1.5
Vd [3]: 5.6 L/kg
half-life [4]: 36 min

CCCCCOC(=O)N1CCN(C(=O)[C@H](CCC(=O)O)NC(=O)c2cc(N3CCC(N(C)C)CC3)cc(-c3ccccc3)n2)CC1
clearance [1]: 81 mL/min/kg
IC50 [5]: 1800 nM
Ki [6]: 22 nM
Ratio IC50 [2]: 2.1
Vd [3]: 2.3 L/kg
half-life [4]: 18 min

CCCCCOC(=O)N1CCN(C(=O)[C@H](CCC(=O)O)NC(=O)c2cc(OC(=O)N(C)CC3CCOCC3)cc(-c3ccccc3)n2)CC1
clearance [1]: 109 mL/min/kg
IC50 [5]: 470 nM
Ki [6]: 45 nM
Ratio IC50 [2]: 0.82
Vd [3]: 8.6 L/kg
half-life [4]: 78 min

CCCCCOC(=O)N1CCN(C(=O)[C@H](CCC(=O)O)NC(=O)c2cc(C(=O)N3CCC(OC)CC3)cc(-c3ccccc3)n2)CC1
clearance [1]: 54 mL/min/kg
IC50 [5]: 460 nM
Ki [6]: 3.2 nM
Ratio IC50 [2]: 0.99
Vd [3]: 1.2 L/kg
half-life [4]: 15 min

CCCCCOC(=O)N1CCN(C(=O)[C@H](CCC(=O)O)NC(=O)c2cc(C(=O)N3CCC(N(C)C)CC3)cc(-c3ccccc3)n2)CC1
clearance [1]: 37 mL/min/kg
IC50 [5]: 580 nM
Ki [6]: 5.4 nM
Ratio IC50 [2]: 1
Vd [3]: 0.77 L/kg
half-life [4]: 12 min

CCCCCOC(=O)N1CCN(C(=O)[C@H](CCC(=O)O)NC(=O)c2cc(N3CCC(N)CC3)cc(-c3ccccc3)n2)CC1
clearance [1]: 32 mL/min/kg
IC50 [5]: 1100 nM
Ki [6]: 17 nM
Ratio IC50 [2]: 1.2
Vd [3]: 0.38 L/kg
half-life [4]: 6 min

CCOC(=O)N1CCN(C(=O)[C@H](CCC(=O)O)NC(=O)c2cc(N3CCCCC3)cc(-c3ccccc3)n2)CC1
clearance [1]: 34 mL/min/kg
IC50 [5]: 29000 nM
Ki [6]: 112 nM
Ratio IC50 [2]: 34
Vd [3]: 1.3 L/kg
half-life [4]: 24 min

CCCCCOC(=O)N1CCN(C(=O)[C@H](CCC(=O)O)NC(=O)c2cc(C(=O)NCC)cc(-c3ccccc3)n2)CC1
IC50 [5]: 9700 nM
Ki [6]: 13 nM
Ratio IC50 [2]: 13

CCCCCCOC(=O)N1CCN(C(=O)[C@H](CCC(=O)O)NC(=O)c2cc(N3CCC(N)CC3)cc(-c3ccccc3)n2)CC1
IC50 [5]: 2400 nM
Ki [6]: 3.3 nM
Ratio IC50 [2]: 3.4

CCCCCOC(=O)N1CCN(C(=O)[C@H](CCC(=O)O)NC(=O)c2cc(NC(=O)NCC3CCNCC3)cc(-c3ccccc3)n2)CC1
IC50 [5]: 5600 nM
Ki [6]: 1.4 nM
Ratio IC50 [2]: 3.8

CCCCCOC(=O)N1CCN(C(=O)[C@H](CCC(=O)O)NC(=O)c2cc(OCC3CCN(S(=O)(=O)CC)CC3)cc(-c3ccccc3)n2)CC1
IC50 [5]: 2800 nM
Ki [6]: 7.4 nM
Ratio IC50 [2]: 1.9

CCCCOC(=O)N1CCN(C(=O)[C@H](CCC(=O)O)NC(=O)c2cc(OCC3CCN(S(=O)(=O)CC)CC3)cc(-c3ccccc3)n2)CC1
IC50 [5]: 3000 nM
Ki [6]: 5.3 nM
Ratio IC50 [2]: 2.8

CCCCCOC(=O)N1CCN(C(=O)[C@H](CCC(=O)O)NC(=O)c2cc(CCCOC)cc(-c3ccccc3)n2)CC1
IC50 [5]: 5000 nM
Ki [6]: 8.4 nM
Ratio IC50 [2]: 6.6

CCCCOC(=O)N1CCN(C(=O)[C@H](CCC(=O)O)NC(=O)c2cc(OC3CCCNC3)cc(-c3ccccc3)n2)CC1 (stereo partly specified)
IC50 [5]: 3900 nM
Ki [6]: 6.9 nM
Ratio IC50 [2]: 1.8

CCCCCOC(=O)N1CCN(C(=O)[C@H](CCC(=O)O)NC(=O)c2cc(C(=O)N3CCN(C(C)=O)CC3)cc(-c3ccccc3)n2)CC1
IC50 [5]: 320 nM
Ki [6]: 1.7 nM
Ratio IC50 [2]: 0.48

CCCCCOC(=O)N1CCN(C(=O)[C@H](CCC(=O)O)NC(=O)c2cc(N3CCC(NC)CC3)cc(-c3ccccc3)n2)CC1
IC50 [5]: 1000 nM
Ki [6]: 6.5 nM
Ratio IC50 [2]: 1.1

CCCCOC(=O)N1CCN(C(=O)[C@H](CCC(=O)O)NC(=O)c2cc(OC(=O)N(C)C)cc(-c3ccccc3)n2)CC1
IC50 [5]: 1100 nM
Ki [6]: 2 nM
Ratio IC50 [2]: 1.1

CCCCCOC(=O)N1CCN(C(=O)[C@H](CCC(=O)O)NC(=O)c2cc(OC(=O)N(C)C3CCOC3)cc(-c3ccccc3)n2)CC1 (stereo partly specified)
IC50 [5]: 470 nM
Ki [6]: 2.3 nM
Ratio IC50 [2]: 0.59

CCCCCOC(=O)N1CCN(C(=O)[C@H](CCC(=O)O)NC(=O)c2cc(N3CCC(N4CCOCC4)CC3)cc(-c3ccccc3)n2)CC1
IC50 [5]: 2000 nM
Ki [6]: 10 nM
Ratio IC50 [2]: 0.95

CCCCOC(=O)N1CCN(C(=O)[C@H](CCC(=O)O)NC(=O)c2cc(OCC3CCCNC3)cc(-c3ccccc3)n2)CC1 (stereo partly specified)
IC50 [5]: 1200 nM
Ki [6]: 3.7 nM
Ratio IC50 [2]: 0.57

CCCCOC(=O)N1CCN(C(=O)[C@H](CCC(=O)O)NC(=O)c2cc(OCC3CCN(CCOC)CC3)cc(-c3ccccc3)n2)CC1
IC50 [5]: 620 nM
Ki [6]: 5.3 nM
Ratio IC50 [2]: 0.53

CCCCCOC(=O)N1CCN(C(=O)[C@H](CCC(=O)O)NC(=O)c2cc(N3CCCCC3)cc(-c3ccccc3)n2)CC1
IC50 [5]: 16000 nM
Ki [6]: 5.5 nM
Ratio IC50 [2]: 18

CCCCOC(=O)N1CCN(C(=O)[C@H](CCC(=O)O)NC(=O)c2cc(OCC3CCN(C(=O)OCC)CC3)cc(-c3ccccc3)n2)CC1
IC50 [5]: 4000 nM
Ki [6]: 7.6 nM
Ratio IC50 [2]: 2.2

CCCCOC(=O)N1CCN(C(=O)[C@H](CCC(=O)O)NC(=O)c2cc(OC(=O)N3CCOCC3)cc(-c3ccccc3)n2)CC1
IC50 [5]: 760 nM
Ki [6]: 1.7 nM
Ratio IC50 [2]: 0.75

CCCCOC(=O)N1CCN(C(=O)[C@H](CCC(=O)O)NC(=O)c2cc(NCCOC)cc(-c3ccccc3)n2)CC1
IC50 [5]: 3200 nM
Ki [6]: 2.4 nM
Ratio IC50 [2]: 2.4

CCCCOC(=O)N1CCN(C(=O)[C@H](CCC(=O)O)NC(=O)c2cc(OCC3CCN(C(=O)COC)CC3)cc(-c3ccccc3)n2)CC1
IC50 [5]: 1500 nM
Ki [6]: 2.6 nM
Ratio IC50 [2]: 1.4

CCCCCOC(=O)N1CCN(C(=O)[C@H](CCC(=O)O)NC(=O)c2cc(OC(=O)N3CCC(OCC)CC3)cc(-c3ccccc3)n2)CC1
IC50 [5]: 590 nM
Ki [6]: 6 nM
Ratio IC50 [2]: 1.2
